“And” between values parts separate entries of the source, which are not always exact repeats. Equal values may be shown once. Read-outs that look alike come from different tables or passages of the source. Marks after values point to notes of the source that are not given here.
Tests used:
[1] = system: mammary epithelial cell line (MCF10A); test: cells; assay type: cell-based; settings: for IC50 / inhibition at 100 µM: Homo sapiens, MCF-10A; for IC50: 48 h, read-out: MCF10A cells IC50; for inhibition at 100 µM: read-out: MCF10A cells % inhibition at 100 μM; for Selectivity index (SI) H. contortus L4 (72 h) / Selectivity index (SI) H. contortus L4 development (7 days) / Selectivity index (SI) H. contortus xL3 (72 h): highest value of IC50 range; for selectivity index (SI) for parasitic larvae of H. contortus, range: range over xL3, L4 motility and L4 development
[2] = system: Haemonchus contortus fourth-stage larvae (L4s); test: L4 motility assay; assay type: cell-based
[3] = system: Haemonchus contortus exsheathed third-stage larvae (xL3s); test: Whole-organism xL3 motility assay; assay type: cell-based; settings: for IC50: Haemonchus contortus
[4] = system: adult female and male Brugia malayi; settings: ref Storey et al., 2014, cited from earlier work
[5] = system: microfilariae of Brugia malayi; settings: read-out: motility IC50, B. malayi microfilariae; ref Storey et al., 2014; cited from earlier work
[6] = system: microfilariae of Dirofilaria immitis; settings: read-out: motility IC50, D. immitis microfilariae; cited from earlier work
[7] = system: adult A. ceylanicum; test: Adult hookworm in vitro assay; assay type: cell-based, Ancylostoma ceylanicum; settings: for killing of adult A. ceylanicum: 50 μM, 72 h
Procedure, shortened: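 Adult worms taken from small intestines of hamsters orally infected with 150 A. ceylanicum L3s three weeks earlier. Three worms per well, 2 wells per compound, in HBSS with 10% foetal calf serum, amphotericin B (25 μg/ml), penicillin (100 U/ml) and streptomycin (100 μg/ml). Test compound at 50 μM; levamisole (50 μM) as positive control. Held 72 h at 37 °C, 5% CO2, then condition assessed microscopically.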

[8] = system: T. muris L1s; test: Whipworm L1 in vitro assay; assay type: cell-based, Trichuris muris
Procedure, shortened: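 Forty T. muris L1s per well in 100 μl RPMI-1640 with amphotericin B (12.5 μg/ml), penicillin (500 U/ml) and streptomycin (500 μg/ml). Test compound at 100 μM in duplicate; levamisole (100 μM) as positive control. Held 24 h at 37 °C, 5% CO2. Total L1s counted, then larvae stimulated with 100 μl hot water and motile L1s counted.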

[9] = system: microfilariae of Brugia malayi; test: Microfilariae motility assay; assay type: cell-based; settings: 72 h, read-out: motility IC50, B. malayi microfilariae
Procedure, shortened: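 Individual gravid B. malayi females in RPMI-1640 with gentamycin (10 μg/ml) and amphotericin B (2.5 μg/ml). Two-fold test-compound dilutions from 100 to 0.97 μM in duplicate; RPMI* with 1% DMSO as negative control. Incubated at 37 °C, 5% CO2. At 72 h, about 100 released microfilariae moved to 96-well plates and filmed for 30 s on the Worminator. Run three times; IC50 from a four-parameter variable-slope fit.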

[10] = system: microfilariae of Dirofilaria immitis; test: microbe, parasite or virus in culture; assay type: cell-based; settings: for IC50: Dirofilaria immitis, read-out: motility IC50, D. immitis microfilariae
[11] = system: adult female and male Brugia malayi; test: Adult motility assay; assay type: cell-based; settings: for IC50: Brugia malayi
[12] = 24 h, read-out: L4 motility IC50
[13] = 48 h, read-out: L4 motility IC50
[14] = 72 h, read-out: L4 motility IC50
[15] = 24 h, read-out: xL3 motility IC50
[16] = 48 h, read-out: xL3 motility IC50
[17] = 72 h, read-out: xL3 motility IC50
[18] = IC50 MCF10A / IC50 nematode, estimated IC50 range

Compound | IC50 [1] | inhibition at 100 µM [1] | Selectivity index (SI) H. contortus L4 (72 h) ([1]; IC50 MCF10A / IC50 nematode) | Selectivity index (SI) H. contortus L4 development (7 days) ([1]; IC50 MCF10A / IC50 nematode) | selectivity index (SI) for parasitic larvae of H. contortus, range [1] | IC50 [2, 12] | IC50 [2, 13] | IC50 [2, 14] | IC50 [3, 15] | IC50 [3, 16] | IC50 [3, 17] | Selectivity index (SI) H. contortus xL3 (72 h) ([1]; IC50 MCF10A / IC50 nematode) | IC50 [6] | killing of adult A. ceylanicum [7] | further results
C[C@](C#N)(COc1cc(C#N)ccc1C(F)(F)F)NC(=O)c1ccc(SC(F)(F)F)cc1 [Monepantel, monepantel] | 24.9 ± 11.8 µM | 0.1 ± 0.05% | 67.4 | 332.4 | 67–332 | 0.76 ± 0.29 µM | 0.34 ± 0.18 µM | 0.37 ± 0.32 µM | 0.48 ± 0.23 µM | 0.26 ± 0.15 µM | 0.16 ± 0.08 µM |  |  |  | 
CO/N=C1\C[C@]2(C[C@@H]3C[C@@H](C/C=C(\C)C[C@@H](C)/C=C/C=C4\CO[C@@H]5[C@H](O)C(C)=C[C@@H](C(=O)O3)[C@]45O)O2)O[C@H](/C(C)=C/C(C)C)[C@H]1C [Moxidectin, moxidectin] | < 6 µM | 0.05 ± 0.01% | 300 | 1.7 | 2 to 300 | 0.07 ± 0.04 µM | 0.05 ± 0.02 µM | 0.02 ± 0.01 µM | 0.19 ± 0.03 µM | 0.97 ± 0.84 µM | 0.08 ± 0.04 µM | 75 | 9.3 µM |  | comparison value for motility of adult B. malayi ([4]; 24 h): 1.3 µM; comparison value for motility of adult B. malayi ([4]; 48 h): 2.9 µM; IC50 [5]: ~6 µM
c1ccc([C@H]2CN3CCSC3=N2)cc1 [levamisole, reference compound] |  |  |  |  |  |  |  |  |  |  |  |  |  | killed | killing of T. muris L1s ([8]; 100 μM, 24 h): killed
ivermectin |  |  |  |  |  |  |  |  |  |  |  |  | 43 µM |  | 
O=C(Nc1ccc(Cl)cc1)N1CCCC1c1nc(-c2ccccc2)no1 (stereo not shown) [SN00797439, N-(4-chlorophenyl)-2-(3-phenyl-1,2,4-oxadiazol-5-yl)-1-pyrrolidinecarboxamide] | 50 to 100 µM | 6.2 ± 0.66% | 128.2 ^b | 9.1 | 9–128 | 6.25 to 12.5 µM | 0.78 to 1.5 µM | 0.31 to 0.78 µM | 3.46 ± 0.82 µM | 10.1 ± 2.06 µM | 5.93 ± 1.38 µM | 16.9 |  | killed | IC50 [9]: ~3 µM; Selectivity index (SI) D. immitis mff (48 h) [1]: 2 ^b; Selectivity index (SI) B. malayi adult females [1, 18]: 2 ^b; Selectivity index (SI) B. malayi adult males [1, 18]: 2 ^b; kill of adults of A. ceylanicum (abstract) [7]: > 90%; IC50 ([2]; read-out: L4 motility IC50 (abstract summary)): 0.31 to 12.5 µM; concentration giving complete inhibition of microfilariae motility [10]: 100 µM; IC50 ([10]; 24 h): ~50 µM; IC50 ([10]; 48 h): ~50 µM; xL3 phenotype ([3]; 20 μM): “coiled” xL3 phenotype; reduction of xL3 motility ([3]; 20 μM, 72 h, primary and confirmatory screens): ≥ 70%; IC50 ([3]; read-out: xL3 IC50 (abstract summary)): 3.46 to 5.93 µM; concentration at which movement of female and male adults ceased ([11]; 24 h): 100 µM; concentration at which movement of female and male adults ceased ([11]; 48 h): 50 µM; IC50 ([11]; 24 h, read-out: motility IC50, B. malayi adult female): 25 to 50 µM; IC50 ([11]; 24 h, read-out: motility IC50, B. malayi adult male): 25 to 50 µM; T. muris L1s dead ([8]; 100 μM, 24 h): > 90% and 90.1%; IC50 ([8]; Trichuris muris, read-out: IC50 on first-stage larvae of T. muris (abstract)): 3 to 50 µM
